According to ChEMBL document CHEMBL4513216, “Probing the Open Global Health Chemical Diversity Library for Multistage-Active Starting Points for Next-Generation Antimalarials” (ACS Infect Dis, 2020):

assay: Toxicity liver stage against HepG2, at 10uM; type: cell-based; design: test concentration 10 uM, cell line HepG2-A16-CD81EGFP; conditions: human, HepG2-A16-CD81EGFP cells; read-out: INHIBITION
In short: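 Uninfected HepG2-A16-CD81EGFP cells, 3 × 10^3 per well, 1536-well, plated on prespotted compound at 10 μM final, parasite-free screening media added to match infected plates; puromycin 10 μM positive, DMSO 0.5% negative; run in parallel with 48 h PbLuc assay at 37 °C, 5% CO2; viability by CellTiter-Glo luminescence, normalized to controls.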

Structure (SMILES) | cytotoxicity at 10 µM [%]
COCC(=O)Nc1ccc([C@@H](O)[C@H]2COCC(=O)N2C)cc1 | 10.3
CCS(=O)(=O)N1CCc2ccc(NC(=O)NC3CCCCC3)cc21 | -4.56
CNC(=O)[C@@H]1[C@H]2CN(Cc3ccccn3)CCN2C[C@H]1c1ccccc1 | 3.38
O=C(C1CCC1)N1CCC(=O)N(C2CC2)Cc2cc(F)ccc21 | -7.76
CNc1oc(-c2ccc(OC)c(S(=O)(=O)N(C)C)c2)nc1C#N | 1.71
CN1C(=O)c2cccc(NC(=O)c3ccc4c(c3)OCCO4)c2C1=O | 4.02
CSCCC(C)(O)CNC(=O)c1ccsc1 (configuration not stated) | -4.57
COC1(CNC(=O)c2cccc(C#N)c2)CCSC1 (configuration not stated) | -7.93
O=C1CCC2(CCCN(C(=O)NCc3ccccc3)CC2)N1 (configuration not stated) | 5.23
CC(C)NC(=O)CC1COC2(CCN(Cc3ccco3)CC2)C1 (configuration not stated) | -0.567
Cc1ncnc2c1CCN(C(=O)c1cccc(F)c1)CC2 | 8.27
CCOCC1COCCC12CCN(C(=O)CCOC)CC2 (configuration not stated) | -6.4
O=C(N1CCOCC1)[C@@]12CCO[C@@H]1CCN(C1CCCC1)C2 | 7.83
Cn1ncc2c1NC(=O)CC2c1cc(Cl)ccc1F (configuration not stated) | 78.6
O=C1CC(c2ccc(C(=O)O)cc2)c2ncn(-c3ccccc3)c2N1 (configuration not stated) | -1.04
Cc1nc(N(C)C)nc2c1COCC21CCN(C(=O)NC(C)C)C1 (configuration not stated) | -13
c1ccc(CN2CC[C@H]3CO[C@H](CNc4ncccn4)[C@H]3C2)nc1 | -9.63
Cc1nn(C)cc1CN(C)C(=O)c1cnccn1 | -5.2
O=C(O)c1ccc(COc2cccc(Cl)c2)s1 | 8.96
Cc1nn(C)c2cnn(CC(=O)NCc3cccs3)c12 | 6.28
CCN1CCCC(O)(CN(C)Cc2ccccc2F)C1 (configuration not stated) | -6.43
COc1ccc2oc(-c3cn(C)nc3C)c(O)c(=O)c2c1 | 9.96
Cc1nc(NCCc2ccc(Cl)cc2)cc(C(=O)N2CCCCC2)n1 | -23

Structure (SMILES) | cytotoxicity at 10 µM [%]
Cc1nc(CN2CCCC2c2[nH]ncc2C(=O)N(C)C)cs1 (configuration not stated) | -0.722
CCN1CCCc2cc(CN3CCc4c(nc(C)[nH]c4=O)C3)ccc21 | -1.02
CN(C)c1nccc(C2CN(c3ccccc3)CCO2)n1 (configuration not stated) | -2.4
CC(=O)N1CC(C(=O)NC(C)c2cnn(C)c2C)C1 (configuration not stated) | 4.65
Cc1nc(N(C)C)cc(C2(C)CCCNC2)n1 (configuration not stated) | 2.05
CNC(=O)C1CN(C)CCN(CCCOc2ccccc2F)C1 (configuration not stated) | -1
Fc1cccc(-c2nccnc2C2CCCNC2)c1 (configuration not stated) | -16.5
Nc1nonc1C(=O)N1Cc2ccccc2OC2(CCOCC2)C1 | -29.5
NCc1cnn(-c2ccccc2C(=O)NCCc2ccncc2)c1 | 0.664
COCC(=O)N1CCC(c2cncc(-c3cccc(F)c3)n2)CC1 | -11.3
O=C(O)C1(Cc2cc(-c3ccc(F)cc3)no2)CCOCC1 | -20.8
CC(=O)N1CCN([C@@H]2CCC[C@@H](NC(=O)c3cccnc3)[C@H]2O)CC1 | -0.00173
CC(=O)N1CCC(Cc2cccc(-c3c(C)noc3C)n2)C1 (configuration not stated) | 0.664
CC(=O)N1CCC(c2n[nH]c3nccnc23)CC1 | -8.69
Cc1ccccc1SCC(=O)NC1CCC(O)CC1 (configuration not stated) | 9.58
CC(C)CCC(=O)N1CCC2(CC1)OCCO2 | -0.457
COC(=O)COc1ccc(-c2noc(C3CCCO3)n2)cc1 (configuration not stated) | 1.07
Cc1ccc(F)c(S(=O)(=O)Nc2cn(C)cc(Br)c2=O)c1 | -7.73
c1cncc(-c2noc(CNC3CCCN(c4cccnn4)C3)n2)c1 (configuration not stated) | 3.26
Cc1cnn(CC2CCCCN2C(=O)Cc2c(C)noc2C)c1 (configuration not stated) | -0.807
COc1ccc(F)c(NCc2cnn(C3CCS(=O)(=O)C3)c2)c1 (configuration not stated) | 2.65
COc1ccc(C(=O)NCCC(N)=O)c(I)c1 | 9.34
COc1ccccc1CC(=O)NC(CC(=O)O)c1ccc(C)cc1 (configuration not stated) | 11.2

Structure (SMILES) | cytotoxicity at 10 µM [%]
N#CCCCS(=O)(=O)N1CCCC1CC(=O)c1cccs1 (configuration not stated) | -5.07
CCc1nc(CN(C)CC2CCN(CC(C)O)CC2)no1 (configuration not stated) | -10.3
CCS(=O)(=O)CCNC(=O)c1ccc(-c2ccc(C)cc2)cc1F | -14.2
Cn1cc(CN2CCC3(CC2)CN(c2cccnc2)C(=O)CO3)cn1 | -103
O=C1CC(c2ccccc2)C2(CCN(Cc3ccncc3)CC2)N1 (configuration not stated) | -4.72
O=C(Nc1cccnc1)[C@@H]1C[C@H]2OCC[C@H]2N(Cc2nccs2)C1 | 5.02
Cc1ccc(CNCC2Cn3nnc(-c4cnn(C)c4)c3CO2)o1 (configuration not stated) | 2.42
Cc1nc(CN(Cc2ccncc2)C2CCN(C)CC2)cs1 | -2.56
OCc1csc(N2C[C@@H](CN3CCCCCC3)[C@@H](CO)C2)n1 | 2.65
COC[C@@H]1CCCN1C(=O)CCc1c(C)nn(C)c1C | 5.01
Cc1cc(N[C@H](CO)c2ccccc2)n2nc(C)cc2n1 | -1.58
CCn1cc(CN2CCCN(C3Cc4ccccc4C3)CC2)cn1 | 2.66
Cc1ccccc1Oc1ncccc1CNS(=O)(=O)N(C)C | -4.09
CCC(CO)N(C/C(C)=C/c1ccco1)Cc1ccccn1 (configuration not stated) | -2.46
c1cncc(-c2noc(CNc3ncnc4c3CCNCC4)n2)c1 | 3.18
CCS(=O)(=O)c1ncc(CN(C)Cc2ccc(C)o2)n1CCOC | -4.66
CC(C)n1cc(C(=O)NCCc2cn3ccsc3n2)cn1 | 8.67
OCC1(CC2CC2)CCCN(Cc2ccc(C(F)(F)F)nc2)C1 (configuration not stated) | -5.96
CC(=O)c1cc(CN2CCCCC2c2nc3cc(F)ccc3[nH]2)cs1 (configuration not stated) | -1.08
Cc1n[nH]c(C)c1CCCN(C)c1cc(N(C)C)ncn1 | -3.37
CC(C)c1cc(C(=O)N(Cc2ccncc2)CC2CCCO2)no1 (configuration not stated) | 15.6
Cc1ccc(CCN2C(=O)CC[C@H]3CN(Cc4cnn(C)c4)CC[C@H]32)o1 | -2.19
Cn1c(CN2CCOCC2)nnc1C1CCCN(C(=O)CCC2CC2)C1 (configuration not stated) | 6.72

Structure (SMILES) | cytotoxicity at 10 µM [%]
Cc1cc(C(=O)N2CCC(c3nccn3Cc3ccccn3)CC2)no1 | -1.85
CCSCC(C)NCc1ccccc1-n1ccnc1 (configuration not stated) | 11.7
Cc1ccc(Cn2cc(C)c(N)n2)cc1 | -0.751
COc1cccc(CNc2cnn(CC(F)F)c2)c1 | -7.16
CCn1cnnc1C1CCN(C(=O)c2cccc(C)c2C)CC1 | -3.61
CC(=O)N(C)c1nc(CN2CCCC2Cn2cncn2)cs1 (configuration not stated) | -1.01
COC(=O)c1cccn1C1CCN(C(=O)c2cc(F)ccc2C)CC1 | -2.13
O=C(COC1CCCC1)NS(=O)(=O)c1ccc2c(c1)OCCCO2 | -15.3
O=C(CCc1ccsc1)Nc1cccnc1N1CCCC1 | -7.07
CS(=O)(=O)NC1CCN(C(=O)NCc2cc[nH]n2)CC1 | -6.37
CN(Cc1cccc(F)c1)C(=O)c1cc2c([nH]c1=O)CCCC2=O | -7.45
O=C(c1cc2c(s1)CCOC2)N1CCCC1Cn1cccn1 (configuration not stated) | -2.06
COCc1nc(C(=O)NS(=O)(=O)c2cc(Br)ccc2C)cs1 | -1.66
CCc1ccc(C(=O)N2CCCN(Cc3nccn3CC)CC2)s1 | -8.72
CCC(C)N(C)CCNC(=O)c1ccccc1OCCOC (configuration not stated) | 0.386
CC(C)C(=O)NC1CCCN(C(=O)c2ccccc2O)C1 (configuration not stated) | -2.55
Cc1ccc(NC2CCN(C(=O)CCCn3ccnc3C)CC2)nn1 | -11.8
Cc1cc(C)n(CC2CCCN2C(=O)CCCNc2ncccn2)n1 (configuration not stated) | -19
COc1ccc2c(c1)CN(Cc1nc3ccsc3c(=O)[nH]1)CC2 | -4.64
CCN1CCN(c2ccc(CNC(=O)c3c(C)noc3C)cn2)CC1 | 0.265
Cc1ccn2cc(C(=O)N3CCCC3c3c(C)nn(C)c3C)nc2c1 (configuration not stated) | 3.2
O=C(CSc1ccc(F)c(F)c1)NS(=O)(=O)c1ccc2c(c1)OCCO2 | -4.28
CN(C)Cc1cc(C2CCN(C(=O)C3CC34CCC4)CC2)nn1C (configuration not stated) | -15

Structure (SMILES) | cytotoxicity at 10 µM [%]
CC(C)c1ncc(CN2CCC(CO)C2)cn1 (configuration not stated) | -25.8
CN(C)C(=O)CN1CCC2(CCCN(Cc3cccs3)C2)C1=O (configuration not stated) | -113
COc1ccc(CC(=O)N2CCN(C)c3ncccc3C2)cc1 | -5.79
c1cncc(OCC2CN(Cc3nccs3)Cc3nccn3C2)c1 (configuration not stated) | 6.9
O=C(Cc1cccnc1)N1CCC2(CC1)CCN(C1CCOCC1)CC2 | -8.25
COc1ncc(C2(O)CCN(Cc3cccs3)CC2)c(OC)n1 | 1.9
COC[C@@H]1CCC[C@]12CN(Cc1ccco1)CCO2 | -4.89
O=C(c1cnoc1)N1CCC[C@]2(C[C@@H](OCc3ccccn3)CO2)C1 | -9.47
COCCC(=O)N1C[C@H]2CN(Cc3cccnc3)C(=O)[C@H]2C1 | -0.95
CNC(=O)c1cc2c(nc1NCC1CC1)CCN(CC1CC1)CC2 | 0.864
O=C(Nc1cnccn1)[C@H]1CC[C@@H]2[C@@H](CCN2Cc2ccoc2)O1 | 8.86
CC(C)Nc1ncnc2c1CCN(C(=O)Cc1ccccn1)CC2 | 3.3
O=C(c1c[nH]cn1)N1CCOCC2(C1)CN(c1ccccc1)C(=O)CO2 (configuration not stated) | -7.27
c1cnc(N2CCOC3(CCN(CC4CCOC4)CC3)C2)nc1 (configuration not stated) | -0.777
COCCNC(=O)[C@@]12CCO[C@@H]1CCN(Cc1scnc1C)C2 | -10.6
Cc1cccc(CN2CCC3(CCCN(C(=O)NC(C)C)C3)C2=O)n1 (configuration not stated) | 7.51
CN(Cc1cn2c(n1)CN(CC1CC1)CC2)Cc1ccco1 | 1.39
CN1CC(=O)N(c2ccccc2)CC12CCN(Cc1cccnc1)C2 (configuration not stated) | -2.09
CC(C)C(=O)N1CCCC2(CC(C(=O)NCc3cccnc3)=NO2)C1 (configuration not stated) | -2.77
O=C(CCn1cccn1)N1C[C@H]2CC[C@@H](C1)N(Cc1ccccn1)C2=O | -13.6
